# Shown are actives, neighbours in structure and some others; about 12% of the full set was active somewhere.
# Wee1 stabilizer = Wee1 degradation inhibitors, primary screen, cell-based, HeLa, Wee1K328M-luciferase, luminescence. reporter increase, % at 5 µM. HeLa Luc-Wee1K328M stability; 100% = proteasome inhibitor MG132 effect. AID 1321, 2008. hit rate 1.2% among 220,000;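 active = activation above the mean of all tested compounds plus 3 SD, set per screening run, cut at about 8.8% in these data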;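 note: cells exposed to compound for 20 h before luminescence read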
# Target sequence (P30291 whole entry K328M): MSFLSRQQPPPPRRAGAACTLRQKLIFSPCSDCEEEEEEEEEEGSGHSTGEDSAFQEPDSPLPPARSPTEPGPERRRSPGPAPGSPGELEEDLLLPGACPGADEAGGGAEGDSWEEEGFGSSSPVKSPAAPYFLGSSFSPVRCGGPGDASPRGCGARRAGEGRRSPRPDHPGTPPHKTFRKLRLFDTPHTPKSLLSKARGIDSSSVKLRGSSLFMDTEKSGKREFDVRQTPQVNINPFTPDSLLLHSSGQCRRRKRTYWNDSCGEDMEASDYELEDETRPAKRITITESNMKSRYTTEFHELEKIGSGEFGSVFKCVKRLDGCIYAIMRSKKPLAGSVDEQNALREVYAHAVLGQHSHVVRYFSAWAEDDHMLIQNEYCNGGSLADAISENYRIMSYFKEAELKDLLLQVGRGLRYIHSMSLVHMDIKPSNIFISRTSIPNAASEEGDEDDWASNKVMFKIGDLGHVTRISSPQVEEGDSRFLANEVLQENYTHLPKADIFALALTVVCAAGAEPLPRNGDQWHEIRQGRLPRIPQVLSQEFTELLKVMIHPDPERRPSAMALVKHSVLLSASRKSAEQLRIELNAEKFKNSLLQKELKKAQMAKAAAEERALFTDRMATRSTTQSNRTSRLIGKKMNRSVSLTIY
# CHOP inhibitor = inhibitors of CHOP promoter induction, primary screen, cell-based, unfolded protein response, luciferase reporter. AID 2732, 2010. CHO-K1 CHOP-promoter luciferase, tunicamycin-induced, 15-18 h. inhibition, % at 10 µM. hit rate 3.8% among 220,000;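 active = compounds that reduced the stress-induced luciferase reporter signal by more than about 70% of percent inhibition, limit read from the data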
# Arbovirus anti = antivirals against arbovirus infection, primary screen, cell-based, full library, 10K replicate subset. arbovirus infection cell-based antiviral screen. inhibition, % at 10 µM. hit rate 0.37% among 200,000. AID 1251, 2008; in the data active = inhibition above about 30%
# Rad51 HR inh = human RAD51 strand exchange inhibitors, primary screen, biochemical, fluorescence. DNA repair protein RAD51 homolog 1 (Homo sapiens), Q06609. hRad51 DNA strand exchange, fluorescence dequenching. inhibition, % at 10 µM. hit rate 0.085% among 200,000. AID 1385, 2008;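 active = inhibition above 40% at the single screening dose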
#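 Test system – preformed human Rad51 ssDNA filaments · Reagent – Donor/quencher-labelled 47-bp dsDNA substrate · Incubation – 37 °C 15-min filament assembly, 30-min compound preincubation, 15-min exchange · Signal – FRET fluorescence dequenching, excitation 485 nm, emission 520 nm · Read-out – percent inhibition from fluorescence, normalised to plate control and blank means · Benchmarks – plate control and blank wells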
# PKD1 kinase inh = inhibitors of human PKD1 kinase, biochemical, fluorescence polarization | Serine/threonine-protein kinase D1 (Homo sapiens), Q15139 | PKD1 kinase fluorescence polarization assay | inhibition, % (test concentration not listed) | hit rate 0.056% among 200,000 | AID 797, 2007
# Lmaj promast = Leishmania major promastigote growth inhibition, primary screen; Leishmania major promastigotes, resazurin fluorescence viability; inhibition, % at 10 µM; AID 1063, 2008; hit rate 9% among 200,000;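 note: promastigotes grown with compound for 44 hours at 28 °C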
# Numbers stand for hits; i = inactive; nt = no result given. Cut-off read from the data, not from the text of the source, unless noted: active = inhibition above about 50%; inactive = the rest.
SMILES,Wee1 stabilizer,CHOP inhibitor,Arbovirus anti,Rad51 HR inh,PKD1 kinase inh,Lmaj promast
Cc1ccc(C2=NN=C(NC(=O)CSc3nncn3C)SC2)cc1,i,i,i,i,i,i
CCc1cccc2c(C(=O)Cn3nnc(-c4ccc(OC)c(OC)c4)n3)c[nH]c12,i,71.6,i,nt,i,i
O=C(NCc1ccco1)C1CCN(c2ccc(S(=O)(=O)N3CCOCC3)cc2[N+](=O)[O-])CC1,i,i,i,i,i,i
O=[N+]([O-])c1ccc(O)c(/C=N/NC(=S)Nc2ccc(Cl)cc2Cl)c1,i,i,nt,i,nt,nt
c1ccc(COc2ccc(OCCCCN3CCCC3)cc2)cc1,i,i,i,i,i,92
CC(C)Oc1cc(N)c(Cl)cc1Cl,i,i,i,i,i,i
COc1ccc2nc(Nc3nc(C)c(CCC(C)C)c(=O)[nH]3)nc(C)c2c1,i,i,i,i,i,99
CC(C)C(NC(=O)/C=C/c1cccc([N+](=O)[O-])c1)C(C)C,i,i,i,i,i,i
Cc1cc(C(=O)CSc2cccc[n+]2[O-])c(C)n1-c1ccc(Br)cc1,9.6,i,i,i,i,94.5
COc1ccc(C(=O)NCCCc2nc3ccccc3n2Cc2ccccc2C)cc1OC,i,i,i,i,i,77
CS(=O)(=O)N1CCN(C2CCN(Cc3ccccc3)CC2)CC1,i,i,i,nt,i,77
CN(C(=O)COC(=O)CNC(=O)c1sc2ccccc2c1Cl)c1ccccc1,i,i,i,i,i,i
COC(=O)c1ccccc1NC(=S)N(Cc1ccc2c(c1)OCO2)Cc1cc2cc(C)ccc2[nH]c1=O,i,i,i,i,i,99
CCOc1ccc(NC(=S)N(CCCN2CCOCC2)Cc2cn(C)c3ccccc23)cc1,i,i,i,nt,i,59.8
CCOc1ccc(NC(=S)NCCN2CCN(Cc3ccccc3)CC2)cc1,i,i,i,i,i,i
COc1ccc2[nH]c(=O)c(CN(Cc3cccs3)C(=S)Nc3cccc(C)c3)cc2c1,i,i,i,i,i,100
COc1ccc(C(=O)C[n+]2cc(-c3ccc(OC)cc3)n3c2CCCC3)cc1,i,i,i,i,i,98.6
CCOC(=O)C1=NN(C(C)=O)C2C(=O)N(CC)C(=O)C12 (stereo unspecified),i,i,nt,i,nt,nt
O=C(Nc1cccnc1)c1ccc(Cl)c(S(=O)(=O)N2CCc3ccccc32)c1,i,i,i,i,i,59
O=C(O)c1cccc(N/N=C/c2ccc(F)c(F)c2)c1,i,i,i,i,i,i
O=C(Nc1ccccc1[N+](=O)[O-])c1cccnc1Cl,i,i,i,i,i,i
Cc1ccc(CNC(=O)c2cc3c(s2)CN(Cc2ccccc2)C3)cc1,i,i,i,i,i,i
Cc1ccccc1OCC(O)CN(CCO)Cc1ccccc1 (stereo unspecified),i,i,i,nt,i,i
Cc1ccc(/C=N/Nc2ccc(C(=O)O)cc2)s1,i,75,i,i,i,i
O=C(Cc1csc(-c2ccccc2)n1)NCc1ccc(F)cc1,i,i,i,i,i,i
SMILES,Wee1 stabilizer,CHOP inhibitor,Arbovirus anti,Rad51 HR inh,PKD1 kinase inh,Lmaj promast
CCOc1ccccc1NC(=S)N1CCC(NC(=O)NC23CC4CC(CC(C4)C2)C3)CC1,i,i,i,i,i,60
Cn1c(=O)c2c(ncn2CC(=O)N/N=C/C=C/c2ccccc2[N+](=O)[O-])n(C)c1=O,i,i,nt,i,nt,nt
NC(=O)[C@@H]1CCCN1Cc1nc(Cc2ccccc2Cl)no1,i,i,i,i,i,i
O=C(NC(=S)NCCCN1CCOCC1)c1cccc2ccccc12,i,i,i,i,i,78.4
CCCCN(CCCC)CC(O)COc1ccccc1Br (stereo unspecified),i,i,39.3,i,i,i
Cc1ccc2c(c1)N=C(c1ccc(Cl)cc1)CO2,i,70.8,i,i,i,i
Cc1ccc(N2C(=O)/C(=C/c3cccnc3)SC2=S)cc1,i,76,i,i,i,i
O=C1CCc2cc(S(=O)(=O)N3CCN(c4cccc(C(F)(F)F)c4)CC3)ccc2N1,i,87.3,i,i,i,i
O=c1cc(CN2CC(O)Cc3ccc4ccccc4c32)nc2sccn12 (stereo unspecified),i,i,i,i,i,i
COc1cc(Cl)c(S(=O)(=O)NCCCN2CCOCC2)cc1Cl,i,i,i,i,i,93
Cc1ccccc1NC(=O)N(CCc1nc2ccccc2[nH]1)Cc1ccccc1,i,i,i,i,i,57.8
CN(C)C(=O)CSc1nnc(-c2ccc(F)cc2)c2ccccc12,i,i,nt,i,nt,nt
[O-][n+]1onc2c1CCc1c-2nn(-c2ccccc2Cl)[n+]1[O-],i,96.0,i,i,i,i
CCc1nnc(NC(=O)CSc2nc3ccc(OC)cc3[nH]2)s1,i,i,i,i,i,i
COCCNC(=O)[C@H](C)[C@H]1C[C@]1(C)[C@H](NC(=O)OCc1ccccc1)c1ccccc1,9.1,i,i,i,i,i
Cc1ccc(NC(=S)NC2CCN(Cc3ccccc3)CC2)c(C)c1,i,i,i,i,i,91.2
CCOC(=O)N1CCC(NS(=O)(=O)c2ccc(NC(C)=O)c(Cl)c2)CC1,i,i,nt,i,nt,nt
CCN1CCCC1CNCc1cccc(OC)c1OCc1ccccc1F (stereo unspecified),i,i,i,i,i,100
Cn1cnc(S(=O)(=O)Nc2ccccc2C(=O)NCC2CC2)c1,i,i,nt,i,nt,nt
CCOc1ccccc1-n1c(=O)c2ccccc2c2ccccc2c1=O,i,i,i,i,i,77
Cc1cccc(C)c1NC(=S)NC(C)CCc1ccccc1 (stereo unspecified),i,i,i,i,i,61
CCOC(=O)/C(=N/Nc1ccccc1)Sc1nnnn1-c1ccc(C)cc1,i,i,i,i,i,i
CC(Cl)C(=O)NNC(=O)CNS(=O)(=O)c1ccccc1 (stereo unspecified),i,i,i,nt,i,i
O=C(CN1/C(=C(/O)c2ccccc2)C(=O)c2ccccc2S1(=O)=O)c1ccccc1,i,95.5,i,i,i,i
CCC(=O)N(CCc1ccc(S(N)(=O)=O)cc1)C1CC(=O)N(c2ccc(OC)cc2)C1=O (stereo unspecified),i,i,i,i,i,i
SMILES,Wee1 stabilizer,CHOP inhibitor,Arbovirus anti,Rad51 HR inh,PKD1 kinase inh,Lmaj promast
CC(=O)N=Cc1c(C)c(C#N)c(=O)n(C)c1O,i,i,i,nt,i,i
Cc1ccsc1/C=N/Nc1cccc(C(=O)O)c1,i,89,i,nt,i,i
O=C(C1CCC(CNS(=O)(=O)c2cccc3nsnc23)CC1)N1CC=C(c2ccccc2)CC1 (stereo unspecified),i,72,i,i,i,i
CCN(CC)C(=S)Nc1cc(C(=O)OC)ccc1C(=O)OC,i,i,i,i,i,i
COC(=O)c1cc(-c2ccccc2)sc1N,i,i,i,i,i,i
CC(Sc1nnc2ccccn12)C(=O)Nc1ccc2c(c1)OCO2 (stereo unspecified),i,i,i,i,i,i
Cc1ccc(Cn2ccc(NC(=O)CCSc3nc(-c4ccco4)cc(C(F)(F)F)n3)n2)cc1,i,90,i,i,i,i
Cc1cc(C(=O)CN2C(=O)c3cccc(N)c3C2=O)c(C)n1Cc1cccs1,i,i,i,nt,i,i
